Data reported in ChEMBL document CHEMBL1139844, “Synthesis and antimalarial activity of side chain modified 4-aminoquinoline derivatives” (J Med Chem, 2007).
In brackets after ≈: the same amount, converted by molar mass.

Assays:
Plasmodium falciparum = assay: Antiplasmodial activity against Plasmodium falciparum NF54; assay type: functional, organism-based
[1] = Inhibition of beta-hematin polymerization; design: species or system Plasmodium falciparum
Plasmodium yoelii = assay: Antimalarial activity against Plasmodium yoelii N67 infected in Swiss mice (Mus musculus) at 30 mg/kg, intraperitoneally; assay type: functional; conditions: route intraperitoneal
Summary of the method: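 Swiss mice infected with P. yoelii N-67, dosed ip at 30 mg/kg once daily for four consecutive days; saline-treated controls. Parasitaemia on day 4 gives % suppression = [(C − T)/C] × 100 (C, T = control, treated parasitaemia). Mean survival time counted only for mice dying within the 28-day observation period; survivors beyond 28 days excluded.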

Mus musculus = assay: Mean survival time of Swiss mice (Mus musculus) infected with Plasmodium yoelii N67 at 30 mg/kg, intraperitoneally; assay type: functional; conditions: route intraperitoneal
Summary of the method: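 Swiss mice infected with P. yoelii N-67; test compounds at 30 mg/kg given intraperitoneally once daily on four consecutive days; saline-treated mice as controls. Mice followed for 28 days; mean survival time (± SE) counted only for mice dying within that period, with survivors beyond 28 days excluded.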

| Structure (SMILES) | IC50 (Plasmodium falciparum) [nM] | MIC (Plasmodium falciparum) [µM] | IC50 [1] [equivalents] | Activity (Plasmodium yoelii) [%] | MST (Mus musculus) [days] |
| --- | --- | --- | --- | --- | --- |
| O=C1c2ccccc2SC(c2c(Cl)cccc2Cl)N1CCNc1ccnc2cc(Cl)ccc12 (stereo not given) | 291 | 5.88 (≈ 3.03 µg/mL) | 0.49 | – | – |
| O=C1c2ccccc2SC(c2c(Cl)cccc2Cl)N1CCCCNc1ccnc2cc(Cl)ccc12 (stereo not given) | 3070 | 13.8 (≈ 7.5 µg/mL) | 0.97 | – | – |
| O=C1c2ccccc2SC(c2c(Cl)cccc2Cl)N1CCCNc1ccnc2cc(Cl)ccc12 (stereo not given) | 2190 | 9.45 (≈ 5 µg/mL) | 0.65 | – | – |
| O=C1CCSC(c2c(Cl)cccc2Cl)N1CCCCNc1ccnc2cc(Cl)ccc12 (stereo not given) | 7150 | 15.2 (≈ 7.5 µg/mL) | 0.58 | – | – |
| O=C1c2ccccc2SC(c2ccc(Cl)cc2)N1CCNc1ccnc2cc(Cl)ccc12 (stereo not given) | 13 | 0.26 (≈ 0.125 µg/mL) | 0.24 | 81 | 15.2 |
| O=C1CSCN1CCCCNc1ccnc2cc(Cl)ccc12 | 2650 | 5.96 (≈ 2 µg/mL) | 0.91 | – | – |
| O=C1c2ccccc2SCN1CCNc1ccnc2cc(Cl)ccc12 | 65 | 0.68 (≈ 0.252 µg/mL) | 0.94 | 48.33 | 11.4 |
| O=C1CCSC(c2ccc(Cl)cc2)N1CCCCNc1ccnc2cc(Cl)ccc12 (stereo not given) | 271 | 0.54 (≈ 0.249 µg/mL) | 0.76 | 62.32 | 13.8 |
| O=C1c2ccccc2SCN1CCCCNc1ccnc2cc(Cl)ccc12 | 1510 | 2.51 (≈ 0.999 µg/mL) | 0.89 | – | – |
| O=C1CSC(c2c(Cl)cccc2Cl)N1CCCNc1ccnc2cc(Cl)ccc12 (stereo not given) | 138 | 0.27 (≈ 0.126 µg/mL) | 0.39 | 40.08 | 10.6 |
| CC1SCN(CCNc2ccnc3cc(Cl)ccc23)C1=O (stereo not given) | 1680 | 3.11 (≈ 1 µg/mL) | 1.05 | – | – |
| O=C1CCSC(c2c(Cl)cccc2Cl)N1CCCNc1ccnc2cc(Cl)ccc12 (stereo not given) | 6150 | 10.4 (≈ 5 µg/mL) | 0.88 | – | – |
| O=C1c2ccccc2SCN1CCCNc1ccnc2cc(Cl)ccc12 | 429 | 1.3 (≈ 0.499 µg/mL) | 0.78 | – | – |
| O=C1CSC(c2ccc(Cl)cc2)N1CCNc1ccnc2cc(Cl)ccc12 (stereo not given) | 980 | 1.2 (≈ 0.502 µg/mL) | 0.75 | – | – |
| O=C1CCSC(c2ccc(Cl)cc2)N1CCNc1ccnc2cc(Cl)ccc12 (stereo not given) | 4070 | 4.62 (≈ 2 µg/mL) | 0.47 | – | – |
| O=C1CSC(c2ccc(Cl)cc2)N1CCCCNc1ccnc2cc(Cl)ccc12 (stereo not given) | 1980 | 4.08 (≈ 1.82 µg/mL) | 0.85 | – | – |

| Structure (SMILES) | IC50 (Plasmodium falciparum) [nM] | MIC (Plasmodium falciparum) [µM] | IC50 [1] [equivalents] | Activity (Plasmodium yoelii) [%] | MST (Mus musculus) [days] |
| --- | --- | --- | --- | --- | --- |
| O=C1CCSCN1CCCNc1ccnc2cc(Cl)ccc12 | 1810 | 2.48 (≈ 0.833 µg/mL) | 0.96 | – | – |
| O=C1c2ccccc2SC(c2ccc(Cl)cc2)N1CCCCNc1ccnc2cc(Cl)ccc12 (stereo not given) | 1270 | 2.17 (≈ 1.1 µg/mL) | 0.95 | – | – |
| O=C1CSC(c2c(Cl)cccc2Cl)N1CCNc1ccnc2cc(Cl)ccc12 (stereo not given) | 39 | 0.55 (≈ 0.249 µg/mL) | 0.46 | 76.08 | 14.6 |
| O=C1CSCN1CCNc1ccnc2cc(Cl)ccc12 | 2140 | 3.25 (≈ 1 µg/mL) | 0.98 | – | – |
| O=C1CSC(c2c(Cl)cccc2Cl)N1CCCCNc1ccnc2cc(Cl)ccc12 (stereo not given) | 3030 | 6.17 (≈ 2.97 µg/mL) | 0.64 | – | – |
| CC1SCN(CCCCNc2ccnc3cc(Cl)ccc23)C1=O (stereo not given) | 1290 | 5.73 (≈ 2 µg/mL) | 0.98 | – | – |
| CC1SCN(CCCNc2ccnc3cc(Cl)ccc23)C1=O (stereo not given) | 2330 | 5.65 (≈ 1.9 µg/mL) | 1.02 | – | – |
| O=C1CCSC(c2c(Cl)cccc2Cl)N1CCNc1ccnc2cc(Cl)ccc12 (stereo not given) | 3270 | 4.28 (≈ 2 µg/mL) | 0.45 | – | – |
| O=C1CCSC(c2ccc(Cl)cc2)N1CCCNc1ccnc2cc(Cl)ccc12 (stereo not given) | 14 | 0.28 (≈ 0.125 µg/mL) | 0.62 | 23.5 | 12 |
| O=C1CCSCN1CCCCNc1ccnc2cc(Cl)ccc12 | 1810 | 2.86 (≈ 1 µg/mL) | 0.89 | – | – |
| O=C1c2ccccc2SC(c2ccc(Cl)cc2)N1CCCNc1ccnc2cc(Cl)ccc12 (stereo not given) | 1030 | 2.02 (≈ 0.999 µg/mL) | 0.46 | – | – |
| O=C1CSC(c2ccc(Cl)cc2)N1CCCNc1ccnc2cc(Cl)ccc12 (stereo not given) | 1040 | 1.16 (≈ 0.502 µg/mL) | 0.56 | – | – |
| O=C1CCSCN1CCNc1ccnc2cc(Cl)ccc12 | 2920 | 6.21 (≈ 2 µg/mL) | 0.99 | – | – |
| O=C1CSCN1CCCNc1ccnc2cc(Cl)ccc12 | 1650 | 3.11 (≈ 1 µg/mL) | 0.96 | – | – |
| CCN(CC)CCCC(C)Nc1ccnc2cc(Cl)ccc12 (stereo not given) [CHLOROQUINE] | – | 0.39 (≈ 0.125 µg/mL) | – | 99.99 | 20 |
